Data reported in ChEMBL document CHEMBL1121528, “Synthesis and pharmacology of 8-amino-3-(cyclopropylmethyl)-1,2,3,4,5,6-hexahydro-cis-6,11-dimethyl-2,6-methano-3-benzazocine and related compounds” (1980).
The source made the active and inactive calls. The calls are words filed in the database; no cut-off is given here.

Legend:
Rattus norvegicus [1] = assay: Analgesic dose required for its phenazocine antagonistic activity in rat after peroral administration; type: functional
Outline: (§1)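 Narcotic antagonist activity in rats by the Harris–Pierson tail-flick procedure against phenazocine, with compounds given orally. AD50 reported in mg/kg with 95% confidence limits, calculated as free base.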

Mus musculus [2] = assay: Effective dose required for its agonist activity in mouse by acetylcholine writhing test after sc administration; type: functional
Outline: (§2)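 Agonist (analgesic) screens: modified D'Amour-Smith tail-flick, phenylquinone-induced writhing, acetylcholine-induced writhing (mouse), and rat bradykinin test. Compounds given sc or po.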

Rattus norvegicus [3] = assay: Analgesic dose required for its phenazocine antagonistic activity in rat after peroral administration; ? = Questionable activity; type: functional, organism-based; outline: as §1
Rattus norvegicus [4] = assay: Analgesic dose required for its phenazocine antagonistic activity in rat after peroral administration; I = inactive at 40; type: functional, organism-based; outline: as §1
Rattus norvegicus [5] = assay: Analgesic dose required for its narcotic activity in Phenazocine after sc administration; type: functional
Mus musculus [6] = assay: Effective dose required for its agonist activity in acetylcholine test after po administration; type: functional; outline: as §2
Rattus norvegicus [7] = species on record: Rattus norvegicus; assay: Analgesic dose required for its narcotic activity in morphine; type: functional
Rattus norvegicus [8] = assay: Effective dose required for its agonist activity in rat tail flick test after sc administration; I = inactive; type: functional, organism-based; outline: as §2
Rattus norvegicus [9] = assay: Analgesic dose required for its narcotic activity in meperidine after sc administration; type: functional
Rattus norvegicus [10] = assay: Analgesic dose required for its narcotic activity morphine after po administration; type: functional
Rattus norvegicus [11] = assay: Analgesic dose required for its narcotic activity in Phenazocine after po administration; type: functional
Rattus norvegicus [12] = assay: Effective dose required for its agonist activity in rat bradykinin test after po administration; type: functional; outline: as §2
Rattus norvegicus [13] = assay: Analgesic dose required for its narcotic activity in meperidine after po administration; type: functional
Mus musculus [14] = assay: Effective dose required for its agonist activity in acetylcholine test after sc administration; type: functional; outline: as §2
Mus musculus [15] = assay: Effective dose required for its agonist activity in mouse by phenylquinone test after sc administration; type: functional; outline: as §2
Rattus norvegicus [16] = assay: Effective dose required for its agonist activity in rat bradykinin test after sc administration; type: functional; outline: as §2
Mus musculus [17] = assay: Effective dose required for its agonist activity in phenylquinone test after po administration; type: functional; outline: as §2
Rattus norvegicus [18] = assay: Analgesic dose required for its narcotic activity in morphine after sc administration; type: functional
Rattus norvegicus [19] = assay: analgesic dose required for its phenazocine antagonistic activity in rat after peroral administration; I = inactive; type: functional, organism-based; outline: as §1
Rattus norvegicus [20] = assay: Analgesic dose required for its narcotic activity in meperidine after peroral administration; type: functional
Rattus norvegicus [21] = assay: Effective dose required for its agonist activity in bradykinin test after sc administration; type: functional; outline: as §2
Rattus norvegicus [22] = assay: Analgesic dose required for its narcotic activity morphine after peroral administration; type: functional
Rattus norvegicus [23] = assay: Analgesic dose required for its narcotic activity in Phenazocine after peroral administration; type: functional
Mus musculus [24] = assay: Effective dose required for its agonist activity in Phenylquinone writhing test after sc administration; type: functional; outline: as §2
Rattus norvegicus [25] = species on record: Rattus norvegicus; assay: Tested for peroral analgesic dose required for its narcotic activity in meperidine; type: functional

Q: For `CC(C)CN1CC[C@]2(C)c3cc(N)ccc3CC1[C@@H]2C`, which AD50 (Rattus norvegicus [1]) is on record?
A: Its AD50 is 9.4 mg/kg.

Q: What about the ED50 (Mus musculus [2]) of the same compound?
A: The ED50 was 1.5 mg/kg.

Q: With `C=CCN1CC[C@]2(C)c3cc(N)ccc3CC1[C@@H]2C` as the compound, how does the AD50 (Rattus norvegicus [1]) read?
A: The AD50 was 1.5 mg/kg.

Q: And the ED50 (Mus musculus [2])?
A: The ED50 was 2.5 mg/kg.

Q: Which results are given for `CCCNc1ccc2c(c1)[C@@]1(C)CCN(CC3CC3)C(C2)[C@@H]1C`?
A: AD50 (Rattus norvegicus [3]): Questionable activity; ED50 (Mus musculus [2]): 1.2 mg/kg

Q: With `C[C@H]1C2Cc3ccc(NCc4ccccc4)cc3[C@@]1(C)CCN2CC1CC1` as the compound, how does the AD50 (Rattus norvegicus [1]) read?
A: Its AD50 is 1 mg/kg.

Q: For `CCCCNc1ccc2c(c1)[C@@]1(C)CCN(CC3CC3)C(C2)[C@@H]1C`, which AD50 (Rattus norvegicus [4]) is on record?
A: The AD50 was “inactive”.

Q: What about the ED50 (Mus musculus [2]) of the same compound?
A: Its ED50 is 1 mg/kg.

Q: `C[C@H]1C2Cc3ccc(N)cc3[C@@]1(C)CCN2CC1CC1` was tested. Which AD50 (Rattus norvegicus [5]) did it give?
A: The AD50 was 2.7 mg/kg.

Q: And the ED50 (Mus musculus [6])?
A: The ED50 was 3.2 mg/kg.

Q: What about the AD50 (Rattus norvegicus [7]) of the same compound?
A: Its AD50 is 3.7 mg/kg.

Q: What about the ED50 (Rattus norvegicus [8]) of the same compound?
A: Its ED50 is “inactive”.

Q: What about the AD50 (Rattus norvegicus [9]) of the same compound?
A: Its AD50 is 2 mg/kg.

Q: What about the AD50 (Rattus norvegicus [10]) of the same compound?
A: Its AD50 is 15 mg/kg.

Q: And the AD50 (Rattus norvegicus [11])?
A: The AD50 was 10 mg/kg.

Q: What about the ED50 (Rattus norvegicus [12]) of the same compound?
A: The ED50 was 8.1 mg/kg.

Q: And the AD50 (Rattus norvegicus [13])?
A: Its AD50 is 8.8 mg/kg.

Q: What about the ED50 (Mus musculus [14]) of the same compound?
A: The ED50 was 0.8 mg/kg.

Q: And the ED50 (Mus musculus [15])?
A: Its ED50 is 1.4 mg/kg.

Q: And the ED50 (Rattus norvegicus [16])?
A: Its ED50 is 1.2 mg/kg.

Q: And the ED50 (Mus musculus [17])?
A: The ED50 was 7.2 mg/kg.

Q: Which AD50 (Rattus norvegicus [1]) does the source give for `C[C@H]1C2Cc3ccc(NCC4CC4)cc3[C@@]1(C)CCN2CC1CC1.Cl` here?
A: The AD50 was 8 mg/kg.

Q: What about the ED50 (Mus musculus [2]) of the same compound?
A: The ED50 was 0.7 mg/kg.

Q: For `CC(C)=CCN1CC[C@]2(C)c3cc(O)ccc3C[C@H]1[C@H]2C` [(+)-PENTAZOCINE], which AD50 (Rattus norvegicus [5]) is on record?
A: The AD50 was 6.3 mg/kg.

Q: And the ED50 (Rattus norvegicus [8])?
A: The ED50 was “inactive”.

Q: And the AD50 (Rattus norvegicus [9])?
A: The AD50 was 3.9 mg/kg.

Q: And the AD50 (Rattus norvegicus [10])?
A: Its AD50 is 140 mg/kg.

Q: And the AD50 (Rattus norvegicus [11])?
A: The AD50 was 76 mg/kg.

Q: And the Protection (Rattus norvegicus [12])?
A: Its Protection is 40 mg/kg.

Q: And the AD50 (Rattus norvegicus [13])?
A: Its AD50 is 68 mg/kg.

Q: And the AD50 (Rattus norvegicus [18])?
A: The AD50 was 9 mg/kg.

Q: What about the ED50 (Mus musculus [15]) of the same compound?
A: The ED50 was 3.8 mg/kg.

Q: And the ED50 (Rattus norvegicus [16])?
A: The ED50 was 2.6 mg/kg.

Q: And the ED50 (Mus musculus [17])?
A: Its ED50 is 95 mg/kg.

Q: Which AD50 (Rattus norvegicus [1]) does the source give for `CNc1ccc2c(c1)[C@@]1(C)CCN(CC3CC3)C(C2)[C@@H]1C` here?
A: Its AD50 is 1.35 mg/kg.

Q: What about the ED50 (Mus musculus [2]) of the same compound?
A: The ED50 was 0.44 mg/kg.

Q: With `CCCN1CC[C@]2(C)c3cc(N)ccc3CC1[C@@H]2C` as the compound, how does the AD50 (Rattus norvegicus [1]) read?
A: The AD50 was 2 mg/kg.

Q: And the ED50 (Mus musculus [2])?
A: The ED50 was 5.6 mg/kg.

Q: Which results are given for `C[C@H]1C2Cc3ccc(N)cc3[C@@]1(C)CCN2`?
A: AD50 (Rattus norvegicus [19]): inactive; ED50 (Mus musculus [2]): 6.1 mg/kg

Q: `C[C@H]1[C@H]2Cc3ccc(O)cc3[C@]1(C)CCN2CC1CC1` [CYCLAZOCINE] was tested. Which AD50 (Rattus norvegicus [5]) did it give?
A: The AD50 was 0.028 mg/kg.

Q: And the AD50 (Rattus norvegicus [20])?
A: Its AD50 is 4.2 mg/kg.

Q: What about the ED50 (Rattus norvegicus [8]) of the same compound?
A: The ED50 was “inactive”.

Q: And the ED50 (Rattus norvegicus [21])?
A: The ED50 was 0.04 mg/kg.

Q: And the AD50 (Rattus norvegicus [9])?
A: The AD50 was 0.019 mg/kg.

Q: And the AD50 (Rattus norvegicus [22])?
A: Its AD50 is 4.3 mg/kg.

Q: And the AD50 (Rattus norvegicus [23])?
A: Its AD50 is 3.1 mg/kg.

Q: And the ED50 (Rattus norvegicus [12])?
A: The ED50 was 3.7 mg/kg.

Q: And the AD50 (Rattus norvegicus [18])?
A: The AD50 was 0.029 mg/kg.

Q: What about the ED50 (Mus musculus [15]) of the same compound?
A: Its ED50 is 0.04 mg/kg.

Q: What about the ED50 (Mus musculus [17]) of the same compound?
A: Its ED50 is 3.6 mg/kg.

Q: `C[C@H]1C2Cc3ccc([N+](=O)[O-])cc3[C@@]1(C)CCN2CC1CC1.Cl` was tested. Which ED50 (Mus musculus [24]) did it give?
A: Its ED50 is 24 mg/kg.

Q: And the AD50 (Rattus norvegicus [25])?
A: Its AD50 is 9.6 mg/kg.

Q: For `C[C@H]1C2Cc3ccc(N(C)C)cc3[C@@]1(C)CCN2CC1CC1`, which ED50 (Mus musculus [2]) is on record?
A: Its ED50 is 0.79 mg/kg.

Q: For `CCNc1ccc2c(c1)[C@@]1(C)CCN(CC3CC3)C(C2)[C@@H]1C`, which AD50 (Rattus norvegicus [4]) is on record?
A: The AD50 was “inactive”.

Q: And the ED50 (Mus musculus [2])?
A: Its ED50 is 1.3 mg/kg.
